Laboratory results from ChEMBL document CHEMBL3580615, “Isolation and Characterization of Dammarane-Type Saponins from Gynostemma pentaphyllum and Their Inhibitory Effects on IL-6-Induced STAT3 Activation” (J Nat Prod, 2015).

Assay: Cytotoxicity against human Hep3B cells after 48 hrs by MTT assay
Assay type: cell-based
Conditions: hep 3b2, 48 h
In short: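 Hep3B cells plated and grown 24 h in 96-well plates, then switched to serum-free medium. Samples added at indicated concentrations for 48 h. Viability read by MTT assay.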

| SMILES | Activity |
| --- | --- |
| CC(C)/C=C/C[C@](C)(O[C@@H]1O[C@H](CO[C@@H]2O[C@@H](C)[C@H](O)[C@@H](O)[C@H]2O)[C@@H](O)[C@H](O)[C@H]1O)[C@H]1CC[C@]2(C)[C@@H]1[C@H](O)C[C@@H]1[C@@]3(C)C[C@@H](O)[C@H](O[C@@H]4O[C@H](CO)[C@@H](O)[C@H](O)[C@H]4O[C@@H]4O[C@H](CO)[C@@H](O)[C@H](O)[C@H]4O)C(C)(C)[C@@H]3CC[C@]12C | Non-toxic |
| C[C@@H]1O[C@@H](OC[C@H]2O[C@@H](O[C@@](C)(C/C=C/C(C)(C)O)[C@H]3CC[C@]4(C)[C@@H]3[C@H](O)C[C@@H]3[C@@]5(C)C[C@@H](O)[C@H](O[C@@H]6O[C@H](CO)[C@@H](O)[C@H](O)[C@H]6O)C(C)(C)[C@@H]5CC[C@]34C)[C@H](O)[C@@H](O)[C@@H]2O)[C@H](O)[C@H](O)[C@H]1O | Non-toxic |
| CC(C)(/C=C/C[C@](C)(O[C@@H]1O[C@H](CO)[C@@H](O)[C@H](O)[C@H]1O)[C@H]1CC[C@]2(C)[C@@H]1[C@H](O)C[C@@H]1[C@@]3(C)C[C@@H](O)[C@H](O[C@@H]4O[C@H](CO)[C@@H](O)[C@H](O)[C@H]4O[C@@H]4O[C@H](CO)[C@@H](O)[C@H](O)[C@H]4O)C(C)(C)[C@@H]3CC[C@]12C)OO | Non-toxic |
| C[C@@H]1O[C@@H](OC[C@H]2O[C@@H](O[C@@](C)(C/C=C/C(C)(C)OO)[C@H]3CC[C@]4(C)[C@@H]3[C@H](O)C[C@@H]3[C@@]5(C)C[C@@H](O)[C@H](O[C@@H]6O[C@H](CO)[C@@H](O)[C@H](O)[C@H]6O[C@@H]6O[C@H](CO)[C@@H](O)[C@H](O)[C@H]6O)C(C)(C)[C@@H]5CC[C@]34C)[C@H](O)[C@@H](O)[C@@H]2O)[C@H](O)[C@H](O)[C@H]1O | Non-toxic |
| CC(C)(/C=C/C[C@](C)(O[C@@H]1O[C@H](CO[C@@H]2O[C@H](CO)[C@@H](O)[C@H](O)[C@H]2O)[C@@H](O)[C@H](O)[C@H]1O)[C@H]1CC[C@]2(C)[C@@H]1[C@H](O)C[C@@H]1[C@@]3(C)C[C@@H](O)[C@H](O)C(C)(C)[C@@H]3CC[C@]12C)OO | Non-toxic |
| C=C(C)C(=O)CC[C@](C)(O[C@@H]1O[C@H](CO[C@@H]2O[C@@H](C)[C@H](O)[C@@H](O)[C@H]2O)[C@@H](O)[C@H](O)[C@H]1O)[C@H]1CC[C@]2(C)[C@@H]1[C@H](O)C[C@@H]1[C@@]3(C)C[C@@H](O)[C@H](O[C@@H]4O[C@H](CO)[C@@H](O)[C@H](O)[C@H]4O[C@@H]4O[C@H](CO)[C@@H](O)[C@H](O)[C@H]4O)C(C)(C)[C@@H]3CC[C@]12C | Non-toxic |
| C=C(C)C(=O)CC[C@](C)(O[C@@H]1O[C@H](CO[C@@H]2O[C@H](CO)[C@@H](O)[C@H](O)[C@H]2O)[C@@H](O)[C@H](O)[C@H]1O)[C@H]1CC[C@]2(C)[C@@H]1[C@H](O)C[C@@H]1[C@@]3(C)C[C@@H](O)[C@H](O)C(C)(C)[C@@H]3CC[C@]12C | Non-toxic |
| CC(C)/C=C/C[C@](C)(O[C@@H]1O[C@H](CO[C@@H]2O[C@@H](C)[C@H](O)[C@@H](O)[C@H]2O)[C@@H](O)[C@H](O)[C@H]1O)[C@H]1CC[C@]2(C)[C@@H]1[C@H](O)C[C@@H]1[C@@]3(C)C[C@@H](O)[C@H](O[C@@H]4O[C@H](CO)[C@@H](O)[C@H](O)[C@H]4O)C(C)(C)[C@@H]3CC[C@]12C | Non-toxic |
| C=C(C)C(=O)CC[C@](C)(O[C@@H]1O[C@H](CO[C@@H]2O[C@@H](C)[C@H](O)[C@@H](O)[C@H]2O)[C@@H](O)[C@H](O)[C@H]1O)[C@H]1CC[C@]2(C)[C@@H]1[C@H](O)C[C@@H]1[C@@]3(C)C[C@@H](O)[C@H](O)C(C)(C)[C@@H]3CC[C@]12C | Non-toxic |
| CC(C)/C=C/C[C@](C)(O[C@@H]1O[C@H](CO[C@@H]2O[C@@H](C)[C@H](O)[C@@H](O)[C@H]2O)[C@@H](O)[C@H](O)[C@H]1O)[C@H]1CC[C@]2(C)[C@@H]1[C@H](O)C[C@@H]1[C@@]3(C)CC[C@H](O[C@@H]4O[C@H](CO)[C@@H](O)[C@H](O)[C@H]4O[C@@H]4O[C@H](CO)[C@@H](O)[C@H](O)[C@H]4O)C(C)(C)[C@@H]3CC[C@]12C | Non-toxic |
| CC(C)/C=C/C[C@](C)(O[C@@H]1O[C@H](CO[C@@H]2O[C@@H](C)[C@H](O)[C@@H](O)[C@H]2O)[C@@H](O)[C@H](O)[C@H]1O)[C@H]1CC[C@]2(C)[C@@H]1[C@H](O)C[C@@H]1[C@@]3(C)C[C@@H](O)[C@H](O)C(C)(C)[C@@H]3CC[C@]12C | Non-toxic |
